Active and inactive are the calls of the source. No cut-off for these calls is given here.
Tests used:
Diaporthe ampelina [1] = test: Antifungal activity against Diaporthe ampelina assessed as growth inhibition at 30 uM after 120 hr by microplate photometric analysis; assay type: functional, organism-based
Summary of the method: (§1)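 P. viticola was isolated from grape, and its conidia were harvested from 7–10-day PDA cultures, filtered and adjusted photometrically to 1.0 × 10^6/mL. Growth was run in RPMI broth buffered with 0.165 M MOPS (pH 7) at final 30, 100 or 300 µM (120 mM stocks in 95% ethanol), with duplicate wells, at 24 ± 2 °C under a 12-h photoperiod. A620 was read at 120 h and expressed relative to untreated conidia controls.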

Phomopsis obscurans [2] = test: Antifungal activity against Phomopsis obscurans assessed as growth inhibition at 30 uM after 120 hr by microplate photometric analysis; assay type: functional; settings: Paraphomopsis obscurans, read-out: GI
Summary of the method: (§2)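 Phomopsis conidia, from strawberry or grape isolates grown 7–10 days on PDA, were tested in RPMI/0.165 M MOPS (pH 7) microtiter wells. Ethanol stocks were diluted to final 30, 100 and 300 µM, with duplicate wells and compound-only blanks. Incubation was at 24 ± 2 °C under a 12-h photoperiod, with A620 read at 120 h because germination is slow. Results are % change versus untreated conidia controls, run twice in time (n = 4).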

Botrytis cinerea [3] = test: Antifungal activity against Botryotinia fuckeliana assessed as growth inhibition at 300 uM after 48 hr by microplate photometric analysis; assay type: functional, organism-based
Summary of the method: (§3)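 Conidia came from 7–10-day PDA cultures (24 ± 2 °C, 12-h photoperiod) and were filtered and adjusted photometrically to 1.0 × 10^6/mL. B. cinerea was isolated from grape, C. gloeosporioides from strawberry and F. oxysporum from orchid. Growth was run in MOPS-buffered RPMI (0.165 M, pH 7) at final 30, 100 or 300 µM from 120 mM ethanol stocks, with duplicate wells, and read as A620 at 48 h. Results are % of untreated growth.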

Diaporthe ampelina [4] = test: Antifungal activity against Diaporthe ampelina assessed as growth inhibition at 30 to 300 uM after 120 hr by microplate photometric analysis; assay type: functional, organism-based; summary of the method: as §2
Phomopsis obscurans [5] = test: Antifungal activity against Phomopsis obscurans assessed as growth inhibition at 300 uM after 120 hr by microplate photometric analysis; assay type: functional; settings: Paraphomopsis obscurans; for inhibition of growth at 300 µM: read-out: GI; summary of the method: as §2
Fusarium solani = test: Fungistatic activity against Fusarium solani assessed as growth inhibition; assay type: functional, organism-based
Fusarium oxysporum [6] = test: Antifungal activity against Fusarium oxysporum assessed as growth inhibition at 300 uM after 48 hr by microplate photometric analysis; assay type: functional; settings: read-out: GI
Summary of the method: (§4)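 96-well broth microdilution on conidia from 7–10-day PDA cultures of isolates from strawberry, grape or orchid. Conidia were in RPMI buffered with 0.165 M MOPS (pH 7). Ethanol stocks were diluted to final 30, 100 and 300 µM, with duplicate wells and compound-only blanks. Plates were incubated at 24 ± 2 °C under a 12-h photoperiod and read at A620 after 48 h. Results are % change versus untreated conidia controls, split-plot design run twice (n = 4).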

[7] = tested on: Colletotrichum gloeosporioides; test: Stimulation of Colletotrichum gloeosporioides growth at 30 to 300 uM after 48 hr by microplate photometric analysis; assay type: functional, organism-based; summary of the method: as §3
Colletotrichum fragariae [8] = test: Antifungal activity against Colletotrichum fragariae assessed as growth inhibition at 300 uM after 48 hr by microplate photometric analysis; assay type: functional; settings: read-out: GI; summary of the method: as §4
Colletotrichum acutatum [9] = test: Stimulation of Colletotrichum acutatum growth at 30 uM after 48 hr by microplate photometric analysis; assay type: functional; summary of the method: as §4
Botrytis cinerea [10] = test: Antifungal activity against Botryotinia fuckeliana assessed as growth inhibition at 30 to 300 uM after 48 hr by microplate photometric analysis; assay type: functional, organism-based; summary of the method: as §4
[11] = tested on: Colletotrichum gloeosporioides; test: Antifungal activity against Colletotrichum gloeosporioides assessed as growth inhibition at 100 uM after 48 hr by microplate photometric analysis; assay type: functional; settings: read-out: GI; summary of the method: as §4
Colletotrichum fragariae [12] = test: Antifungal activity against Colletotrichum fragariae assessed as growth inhibition at 30 to 300 uM after 48 hr by microplate photometric analysis; assay type: functional; summary of the method: as §4
Colletotrichum acutatum [13] = test: Antifungal activity against Colletotrichum acutatum assessed as growth inhibition at 300 uM after 48 hr by microplate photometric analysis; assay type: functional; settings: read-out: GI; summary of the method: as §4
Diaporthe ampelina [14] = test: Stimulation of Diaporthe ampelina growth at 30 to 300 uM after 120 hr by microplate photometric analysis; assay type: functional, organism-based; summary of the method: as §1
Phomopsis obscurans [15] = test: Antifungal activity against Phomopsis obscurans assessed as growth inhibition at 100 uM after 120 hr by microplate photometric analysis; assay type: functional; settings: Paraphomopsis obscurans, read-out: GI; summary of the method: as §2
Botrytis cinerea [16] = test: Stimulation of Botryotinia fuckeliana growth at 30 uM after 48 hr by microplate photometric analysis; assay type: functional, organism-based; summary of the method: as §3
Phomopsis obscurans [17] = test: Antifungal activity against Phomopsis obscurans assessed as growth inhibition at 30 to 300 uM after 120 hr by microplate photometric analysis; assay type: functional, organism-based; settings: Paraphomopsis obscurans; summary of the method: as §2
Fusarium oxysporum [18] = test: Stimulation of Fusarium oxysporum growth at 30 uM after 48 hr by microplate photometric analysis; assay type: functional, organism-based; summary of the method: as §3
[19] = tested on: Colletotrichum gloeosporioides; test: Antifungal activity against Colletotrichum gloeosporioides assessed as growth inhibition at 300 uM after 48 hr by microplate photometric analysis; assay type: functional; settings: read-out: GI; summary of the method: as §4
Phomopsis obscurans [20] = test: Stimulation of Phomopsis obscurans growth at 30 to 300 uM after 120 hr by microplate photometric analysis; assay type: functional, organism-based; settings: Paraphomopsis obscurans; summary of the method: as §2
Botrytis cinerea [21] = test: Stimulation of Botryotinia fuckeliana growth at 30 to 300 uM after 48 hr by microplate photometric analysis; assay type: functional, organism-based; summary of the method: as §4
Diaporthe ampelina [22] = test: Antifungal activity against Diaporthe ampelina assessed as growth inhibition at 300 uM after 120 hr by microplate photometric analysis; assay type: functional; settings: read-out: GI; summary of the method: as §2

Question: For O=c1cc(CCCCc2ccc3c(c2)OCO3)[nH]c2ccccc12, which “growth inhibition (GI)” value (Diaporthe ampelina [1]) is on record?
Answer: Its value is “Active”.

Question: What about the inhibition of growth at 30 µM (Phomopsis obscurans [2]) of the same compound?
Answer: The inhibition of growth at 30 µM was 100%.

Question: And the “growth inhibition (GI)” value (Botrytis cinerea [3])?
Answer: The value was “Active”.

Question: Which results are given for COc1c2occc2cc2ccc(=O)oc12 [METHOXSALEN]?
Answer: growth inhibition (GI) (Diaporthe ampelina [4]): Active; inhibition of growth at 300 µM (Phomopsis obscurans [5]): 100%; inhibition of growth at 30 µM (Phomopsis obscurans [2]): 80%; growth inhibition (GI) (Botrytis cinerea [3]): Active; IC50 (Fusarium solani): 125 µM; inhibition of growth at 300 µM (Fusarium oxysporum [6]): 50%; Activity [7]: Active; inhibition of growth at 300 µM (Colletotrichum fragariae [8]): 29%; Activity (Colletotrichum acutatum [9]): 15%

Question: What does the source list for Cn1c(CCCCCCc2ccc3c(c2)OCO3)cc(=O)c2ccccc21?
Answer: growth inhibition (GI) (Diaporthe ampelina [1]): Active; inhibition of growth at 30 µM (Phomopsis obscurans [2]): 100%; growth inhibition (GI) (Botrytis cinerea [10]): Active; inhibition of growth at 100 µM [11]: 67.7%; growth inhibition (GI) (Colletotrichum fragariae [12]): Active; inhibition of growth at 300 µM (Colletotrichum acutatum [13]): 57%

Question: Which Activity (Diaporthe ampelina [14]) does the source give for Cn1c(-c2ccc3c(c2)OCO3)cc(=O)c2ccccc21 [GRAVEOLINE] here?
Answer: The Activity was “Active”.

Question: What about the inhibition of growth at 100 µM (Phomopsis obscurans [15]) of the same compound?
Answer: The inhibition of growth at 100 µM was 100%.

Question: What about the Activity (Botrytis cinerea [16]) of the same compound?
Answer: The Activity was “Active”.

Question: And the inhibition of growth at 300 µM (Fusarium oxysporum [6])?
Answer: Its inhibition of growth at 300 µM is 44%.

Question: And the “growth inhibition (GI)” value (Colletotrichum fragariae [12])?
Answer: The value was “Active”.

Question: What does the source list for O=C1C2CC=CCC2C(=O)N1SC(Cl)(Cl)Cl (configuration not stated) [CAPTAN]?
Answer: growth inhibition (GI) (Diaporthe ampelina [4]): Active; growth inhibition (GI) (Phomopsis obscurans [17]): Active; inhibition of growth at 300 µM (Fusarium oxysporum [6]): 100%

Question: For COc1ccc2ccc(=O)oc2c1 [HERNIARIN], which Activity (Diaporthe ampelina [14]) is on record?
Answer: The Activity was “Active”.

Question: And the Activity (Botrytis cinerea [16])?
Answer: The Activity was “Active”.

Question: And the “growth inhibition (GI)” value (Botrytis cinerea [3])?
Answer: The value was “Active”.

Question: And the Activity (Fusarium oxysporum [18])?
Answer: The Activity was “Active”.

Question: And the Activity [7]?
Answer: The Activity was “Active”.

Question: What about the inhibition of growth at 300 µM (Colletotrichum fragariae [8]) of the same compound?
Answer: The inhibition of growth at 300 µM was 21%.

Question: What about the Activity (Colletotrichum acutatum [9]) of the same compound?
Answer: Its Activity is 15%.

Question: How did the “growth inhibition (GI)” value (Diaporthe ampelina [4]) turn out when COc1c2ccoc2cc2oc(=O)ccc12 [BERGAPTEN] was run?
Answer: The value was “Active”.

Question: What about the inhibition of growth at 30 µM (Phomopsis obscurans [2]) of the same compound?
Answer: The inhibition of growth at 30 µM was 80%.

Question: What about the IC50 (Fusarium solani) of the same compound?
Answer: The IC50 was 27.7 µM.

Question: And the Activity [7]?
Answer: Its Activity is “Active”.

Question: What about the Activity (Colletotrichum acutatum [9]) of the same compound?
Answer: Its Activity is 15%.

Question: For CCCCCCCCCc1cc(=O)c2ccccc2[nH]1, which “growth inhibition (GI)” value (Diaporthe ampelina [1]) is on record?
Answer: The value was “Active”.

Question: What about the “growth inhibition (GI)” value (Phomopsis obscurans [5]) of the same compound?
Answer: Its value is “inactive”.

Question: What about the inhibition of growth at 100 µM (Phomopsis obscurans [15]) of the same compound?
Answer: Its inhibition of growth at 100 µM is 100%.

Question: And the Activity (Botrytis cinerea [16])?
Answer: Its Activity is “Active”.

Question: What about the inhibition of growth at 300 µM (Fusarium oxysporum [6]) of the same compound?
Answer: Its inhibition of growth at 300 µM is 37%.

Question: And the “growth inhibition (GI)” value (Colletotrichum fragariae [12])?
Answer: Its value is “Active”.

Question: And the inhibition of growth at 300 µM (Colletotrichum acutatum [13])?
Answer: Its inhibition of growth at 300 µM is 50%.

Question: With COc1cc2nc3occc3c(OC)c2cc1OC [KOKUSAGININE] as the compound, how does the “growth inhibition (GI)” value (Diaporthe ampelina [1]) read?
Answer: Its value is “Active”.

Question: And the inhibition of growth at 300 µM (Phomopsis obscurans [5])?
Answer: Its inhibition of growth at 300 µM is 100%.

Question: And the inhibition of growth at 30 µM (Phomopsis obscurans [2])?
Answer: The inhibition of growth at 30 µM was 80%.

Question: What about the inhibition of growth at 300 µM [19] of the same compound?
Answer: The inhibition of growth at 300 µM was 50%.

Question: What about the “growth inhibition (GI)” value (Colletotrichum fragariae [12]) of the same compound?
Answer: Its value is “Active”.

Question: What does the source list for O=c1cc(O)c2ccccc2o1 [4-HYDROXYCOUMARINS]?
Answer: Activity (Diaporthe ampelina [14]): Active; Activity (Phomopsis obscurans [20]): Active; Activity (Botrytis cinerea [21]): Active; Activity [7]: Active; Activity (Colletotrichum acutatum [9]): 15%

Question: O=c1ccc2ccc(O)cc2o1 [UMBELLIFERONE] was tested. Which Activity (Diaporthe ampelina [14]) did it give?
Answer: Its Activity is “Active”.

Question: What about the Activity (Phomopsis obscurans [20]) of the same compound?
Answer: The Activity was “Active”.

Question: What about the Activity (Botrytis cinerea [21]) of the same compound?
Answer: The Activity was “Active”.

Question: And the Activity [7]?
Answer: The Activity was “Active”.

Question: And the Activity (Colletotrichum acutatum [9])?
Answer: The Activity was 15%.

Question: For CCCCNC(=O)n1c(NC(=O)OC)nc2ccccc21 [BENOMYL], which inhibition of growth at 300 µM (Diaporthe ampelina [22]) is on record?
Answer: The inhibition of growth at 300 µM was 57%.

Question: What about the “growth inhibition (GI)” value (Phomopsis obscurans [17]) of the same compound?
Answer: The value was “Active”.

Question: And the “growth inhibition (GI)” value (Botrytis cinerea [10])?
Answer: The value was “Active”.

Question: And the inhibition of growth at 300 µM (Fusarium oxysporum [6])?
Answer: The inhibition of growth at 300 µM was 77%.

Question: What about the inhibition of growth at 300 µM [19] of the same compound?
Answer: The inhibition of growth at 300 µM was 66%.

Question: What about the “growth inhibition (GI)” value (Colletotrichum fragariae [12]) of the same compound?
Answer: Its value is 76%.

Question: What about the inhibition of growth at 300 µM (Colletotrichum acutatum [13]) of the same compound?
Answer: Its inhibition of growth at 300 µM is 33%.

Source: ChEMBL document CHEMBL3044619, “Natural fungicides from Ruta graveolens L. leaves, including a new quinolone alkaloid” (J Agric Food Chem, 2003)
